OXTR agonist – human OXTR agonists, primary screen, fluorescence, CHO-OTR cells, Fluo-8 calcium; Fluo-8 calcium fluorescence; normalized: DMSO 0%, oxytocin 100%; Oxytocin receptor (Homo sapiens), P30559; AID 2435, 2010; 0.32% of 320,000 active; activation, % at 3 µM;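 active = activation above the mean of all tested compounds plus 3 SD, cutoff set per screening run, cut at about 20% in these data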;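 note: peak over basal fluorescence ratio from a 100 s FLIPR kinetic read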
OXTR potentiate – human OXTR potentiators, primary screen, fluorescence, CHO-OTR cells, Fluo-8 calcium; Fluo-8 calcium fluorescence, potentiator mode; 0% = oxytocin EC15, 100% = EC100; activation, % at 3 µM; 0.061% of 320,000 active; Oxytocin receptor (Homo sapiens), P30559;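 active = activation above that plate's cutoff, the mean activation of tested compounds plus 3 SD, cut at about 6.6% in these data, passing the limit was not always enough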
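Material: human OTR in CHO cells. Compound: 3.0 µM, one dose. Timing: compound 6 min at room temperature before oxytocin, 100 s read. Evaluation: % activation of max/min ratio relative to oxytocin controls. Replication: single well per compound, singlicate. Signal: Fluo-8 calcium dye fluorescence.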
TAAR1 ag – human TAAR1 agonists, primary screen, Fluo-8 calcium fluorescence, CHO RD-HGA16 cells; vehicle wells 0%, saturating PEA agonist 100%; 0.99% of 360,000 active; AID 624467, 2012; activation, % at 3 µM;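 active = activation above the mean activation of all test compounds in the run plus 3 SD, cut at about 38% in these data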
Target sequence (Q96RJ0 whole entry, looked up): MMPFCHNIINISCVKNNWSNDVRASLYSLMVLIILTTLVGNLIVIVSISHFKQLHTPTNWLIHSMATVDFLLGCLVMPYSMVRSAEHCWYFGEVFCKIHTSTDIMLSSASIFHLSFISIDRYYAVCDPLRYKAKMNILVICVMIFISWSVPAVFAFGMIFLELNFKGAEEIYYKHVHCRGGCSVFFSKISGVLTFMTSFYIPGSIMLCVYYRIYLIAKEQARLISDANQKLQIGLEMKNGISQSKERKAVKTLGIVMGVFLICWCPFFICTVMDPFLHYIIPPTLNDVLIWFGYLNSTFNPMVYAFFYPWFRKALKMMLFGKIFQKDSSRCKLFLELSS
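Test system: RD-HGA16 (CHO) cells co-expressing Gα16 and hTAAR1 / Benchmarks: DMSO vehicle as 0%, PEA at EC100 as 100% / Repeats: no replicates (n 1) / Measure: % activation from peak over basal fluorescence ratio, DMSO-to-PEA scaled / Timing: 17-24 h plating, Fluo-8 75 min 37 °C, 30 min RT / Technique: kinetic Fluo-8 calcium fluorescence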
V1R ag counter – agonists of human V1a receptor, primary screen, counter-screen for OXTR agonist project, fluorescence, CHO-V1R cells | Fluo-8 calcium fluorescence, agonist mode; 0% DMSO, 100% 3 nM vasopressin | activation, % at 3 µM | 0.25% of 320,000 active | AID 2797, 2010;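 active = activation above the mean activation of all tested compounds plus 3 SD, per screening run, cut at about 20% in these data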;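 note: signal is peak over basal fluorescence ratio across a 100 second FLIPR read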
TAAR1 antagonist – human TAAR1 antagonists, primary screen, Fluo-8 calcium fluorescence, CHO RD-HGA16 cells. antagonist. inhibition, % at 3 µM. 1.5% of 360,000 active;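 active = inhibition above a per-plate cutoff, the mean inhibition of test compounds on that plate plus 3 SD, cut at about 49% in these data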
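Test system – hTAAR1-expressing CHO RD-HGA16 cells, Gα16-coupled · Reagent – β-PEA at EC80 concentration, post-compound challenge · Compound dosing – 3 µM, single point · Timing – 140 s kinetic read after compound, 140 s after agonist · Detection – Fluo-8 intracellular calcium dye fluorescence, real-time kinetic reads · Control set – DMSO and EC80 PEA controls · Repeats – n of 1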
Each line names hits and unclear results; the compound was inactive in the other large screens. Only some compounds are listed: those with a hit (about 2.3% of all), similar ones and a draw of the others.

COc1ccc(OC)c(-c2cc(C3CCN(c4ncccc4[N+](=O)[O-])CC3)[nH]n2)c1	none
C[C@@H]1CN([C@@H](C)CO)C(=O)c2cc(NC(=O)C3CCCCC3)ccc2O[C@@H](C)CCCCO[C@@H]1CN(C)C(=O)CCCN(C)C	none (no result: OXTR agonist, OXTR potentiate, V1R ag counter)
O=C(Nc1ccccc1C(F)(F)F)C1CCN(C(=O)Cc2ccccc2)CC1	none
CCCN1C(=O)/C(=C/c2ccc(N3CCOCC3)cc2)NC1=S	OXTR agonist 25, TAAR1 ag 54, V1R ag counter 31
COc1ccc(OC)c(N(CC(=O)NCCSCc2ccco2)S(=O)(=O)c2ccc(OC)c(OC)c2)c1	TAAR1 antagonist 79
N#CC(C#N)=C(Nc1ccc(F)cc1)SCc1cccc(F)c1	none
COc1ccc(CN(C)C(=O)c2ccc(NS(=O)(=O)c3ccc(F)cc3)cc2)c(OC)c1	none
O=[N+]([O-])c1ccc(O)c(/C=N/n2cnc3ccccc32)c1	OXTR agonist 21
Cc1sc(NC(=O)c2cccc(N3C(=O)CCC3=O)c2)nc1-c1ccccc1	none
CCOc1cc(N(CC)CC)ccc1/C=C(/C#N)c1nc2ccccc2[nH]1	OXTR agonist 114.1, TAAR1 ag 48.3, V1R ag counter 115.8, TAAR1 antagonist 91.8
COc1cc(NC(=S)NCCc2ccc(S(N)(=O)=O)cc2)c(OC)cc1Cl	none
O=C(CSc1nc2ccc(N3CCOCC3)cc2c(=O)n1CCc1ccccc1)NCC1CCCO1 (stereo not drawn)	TAAR1 antagonist 51.9
COc1ccccc1NC(=O)N(C)C[C@H]1Oc2ncc(Br)cc2C(=O)N([C@H](C)CO)C[C@H]1C	none (no result: OXTR agonist, OXTR potentiate, V1R ag counter)
COc1ccc(N(C)S(=O)(=O)c2cccc(C(=O)OCC(=O)N3CC(C)CC(C)C3)c2)cc1 (stereo not drawn)	TAAR1 antagonist 54.4
O=C(Nc1nc2ccccc2s1)c1ccc2sc([C@H]3C[C@H](O)[C@@H](CO)O3)nc2c1	TAAR1 antagonist 50.5 (no result: OXTR agonist, OXTR potentiate, V1R ag counter)
COc1cccc(-c2cnc3c(NC(C)=O)cc(-c4cc(OC)c(OC)c(OC)c4)cn23)c1	TAAR1 antagonist 50.5 (no result: OXTR agonist, OXTR potentiate, V1R ag counter)
Cc1cccc(C)c1NC(=O)C(=O)NCCc1c[nH]c2ccccc12	TAAR1 ag 45.6
Cc1cccc(CNC(=O)Cn2ccc3cc(S(=O)(=O)N4CCCC4)ccc32)c1	none
Cc1ccc(-n2cc(-c3ccccc3)c3c(N4CCOCC4)ncnc32)cc1	TAAR1 antagonist 54 (no result: OXTR agonist, OXTR potentiate, V1R ag counter)
O=C(NCCc1c[nH]c2ccccc12)C(=O)c1c[nH]c2ccccc12	TAAR1 ag 39.6, TAAR1 antagonist 62.1
O=C(CCC(=O)N1CCOCC1)NCCc1ccccc1	TAAR1 ag 39, TAAR1 antagonist 63
O=C(Nc1cccs1)Nc1ccc(Br)cc1F	none
C#CC(C)(CC)NC(=O)c1cc2nc(C3CC3)cc(C(F)(F)F)n2n1 (stereo not drawn)	none
CC(NS(=O)(=O)c1ccc(OCC(=O)Nc2cccc([N+](=O)[O-])c2)cc1)c1ccccc1 (stereo not drawn)	TAAR1 antagonist 60
O=C(Nc1ccncc1)C1CCN(S(=O)(=O)c2ccc(Cl)c(C(F)(F)F)c2)CC1	TAAR1 ag 48
CCN(CC)S(=O)(=O)c1cccc(C(=O)Nc2nc3cc4c(cc3s2)OCCO4)c1	TAAR1 antagonist 52
CN(C)CCN(C(=O)c1ccc(S(=O)(=O)N2CCCC2)cc1)c1nc2ccc(Br)cc2s1	none
